In the library only some 3.7% were active in any assay of this set; here they are far more common.
procasp3 activ = procaspase-3 (human) activation; 330,000 compounds, 0.11% hits; activation, % at 8.5 µM; P42574; AID 463141; recombinant procaspase-3 D3A, Ac-DEVD-pNA absorbance 405 nm;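 active = activation above the mean of all tested compounds plus 3 SD, cut at about 21% in these data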
Target sequence (P42574 whole entry D9A/D28A/D175A): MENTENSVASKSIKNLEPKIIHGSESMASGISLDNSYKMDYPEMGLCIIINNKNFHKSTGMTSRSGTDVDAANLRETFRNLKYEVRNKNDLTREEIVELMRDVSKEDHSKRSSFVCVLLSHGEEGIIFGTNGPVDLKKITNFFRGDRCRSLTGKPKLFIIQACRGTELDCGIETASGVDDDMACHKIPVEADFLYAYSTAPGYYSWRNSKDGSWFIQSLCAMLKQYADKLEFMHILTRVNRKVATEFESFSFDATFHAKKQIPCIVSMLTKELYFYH
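Evaluation: percent activation relative to control range; Material: Procaspase-3 D3A mutant, all three cleavage aspartates alanine; Compound: single dose, 8.5 µM nominal compound, 0.8% DMSO; Replication: one well per compound; Signal: absorbance at 405 nm, 0 and 120 min; Schedule: 1 h preincubation plus 2 h reaction at 25 °C.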
aDG glyco act = increases alpha dystroglycan glycosylation; 360,000 compounds, 0.22% hits; activation, % at 10 µM; Pro5-aDG cells, alpha-DG glycosylation AlphaScreen (IIH6); 0% Pro5, 100% B10-LARGE cell signal; AID 624168;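 active = activation of at least 8% versus controls, or a plate z-score of at least 8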;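 note: Pro5 are CHO cells carrying HIG-tagged alpha-DG that lacks glycosylation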
NR3A LBD binder = NR3A (human) ligand-binding domain modulation; NR3A LBD differential scanning fluorimetry, Tm shift; 0% = protein alone, 100% = glycine-bound protein; Tm shift relative to glycine control, % at 25 µM; 340,000 compounds, 2.5% hits; AID 1259313;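 active = melting temperature shift of at least 10% of the positive control shift, at one fixed dose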
MPTP block = permeability transition pore inhibition; inhibition, % at 10 µM; 360,000 compounds, 1.4% hits; isolated mouse mitochondria, Ca2+ swelling absorbance, 30 min;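 active = inhibition of 50% or more, scaled per plate between neutral and stimulator controls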
procasp7 counter = counter-screen: procaspase-7 (human) activation; P55210; recombinant procaspase-7, Ac-DEVD-pNA absorbance 405 nm; D23A/D198A/D206A triple mutant, cannot self-cleave; scale: DMSO 0, 5 µM enzyme 100; activation, % at 8.5 µM; 330,000 compounds, 0.093% hits; AID 463210;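 active = percent activation above the screen-wide mean plus 3 SD, cut at about 25% in these data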
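Test system: Procaspase-7 triple mutant (PC-7 D3A). Also added: Ac-DEVD-pNA substrate, 400 µM as added. Schedule: 1 h enzyme–compound preincubation and 2 h substrate reaction, both 25 °C. Signal: p-Nitroaniline absorbance at 405 nm, read at 0 and 120 min. Control set: low DMSO alone, high DMSO plus 5 µM PC-7.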
Numbers stand for hits.

How did NC(=O)c1ccccc1NC(=O)CCCCCn1nnc2ccccc2c1=O do in these assays?
procasp3 activ: inactive; aDG glyco act: inactive; NR3A LBD binder: 12; MPTP block: inactive; procasp7 counter: inactive

What do the screens show for `O=C(NCc1ccccc1)c1cnc(Cc2c[nH]c3ccccc23)c(I)c1`?
aDG glyco act: inactive; MPTP block: inactive

What do the screens show for `Cc1[nH]c2ccccc2c1C(=O)CSC(=S)N(C)C`?
procasp3 activ: inactive; aDG glyco act: inactive; NR3A LBD binder: 16.4; MPTP block: inactive; procasp7 counter: inactive

What do the screens show for `COc1ccc(NS(=O)(=O)c2ccc(OC)c(NC(=O)CCC3CCCC3)c2)cc1`?
procasp3 activ: inactive; aDG glyco act: inactive; NR3A LBD binder: 32; MPTP block: inactive; procasp7 counter: inactive

Results for Cc1ccc(-c2nc3ccccc3o2)cc1NC(=O)c1ccc2c(c1)OCO2 ?
procasp3 activ: inactive; aDG glyco act: inactive; NR3A LBD binder: inactive; MPTP block: inactive; procasp7 counter: inactive

Results for O=c1nc(Nc2ccc(Br)cc2)sc2ccc([N+](=O)[O-])cc12 ?
procasp3 activ: inactive; aDG glyco act: inactive; NR3A LBD binder: 13; MPTP block: inactive; procasp7 counter: inactive

What do the screens show for `Cc1ccc(C(=O)O)cc1NC(=O)Nc1ccc2c(c1)OCO2`?
procasp3 activ: inactive; aDG glyco act: inactive; NR3A LBD binder: inactive; MPTP block: inactive; procasp7 counter: inactive

Results for CCOc1ccc(C(NC(=O)/C=C/c2ccco2)c2ccc(OC)c(OC)c2)cc1 (stereo unspecified) ?
procasp3 activ: inactive; aDG glyco act: inactive; NR3A LBD binder: 10.2; MPTP block: inactive; procasp7 counter: inactive

Results for COc1cccc(-c2cnc(C(O)c3ccc(Cl)cc3)[nH]2)c1 (stereo unspecified) ?
aDG glyco act: inactive; MPTP block: inactive

Results for O=C(Nc1ccc2c(c1)OCCO2)C(C1CC1)n1c(=O)c(-c2cc3ccccc3[nH]2)nc2ccccc21 (stereo unspecified) ?
aDG glyco act: inactive; MPTP block: inactive

What do the screens show for `CCOc1ccc(C(=O)Nc2ccc(NC(=O)c3cccs3)cc2)cc1[N+](=O)[O-]`?
procasp3 activ: inactive; aDG glyco act: inactive; NR3A LBD binder: 28; MPTP block: inactive; procasp7 counter: inactive

What do the screens show for `Nc1c(C(=O)Nc2ccccc2F)sc2nc(-c3cccnc3)ccc12`?
procasp3 activ: inactive; aDG glyco act: inactive; NR3A LBD binder: 15; MPTP block: inactive; procasp7 counter: inactive

What do the screens show for `COc1ccc(/C=N/NC(=O)c2ccc(O)cc2O)cc1CSc1ccccn1`?
procasp3 activ: inactive; aDG glyco act: inactive; NR3A LBD binder: 21; MPTP block: inactive; procasp7 counter: inactive

What do the screens show for `O=C(CN1CCOCC1)NNC(=S)Nc1ccc(Cl)cc1`?
procasp3 activ: inactive; aDG glyco act: inactive; NR3A LBD binder: inactive; MPTP block: inactive; procasp7 counter: inactive

What do the screens show for `O=C(N/N=C/c1ccc(O)cc1)c1[nH]c2ccc(Br)cc2c1-c1ccccc1`?
procasp3 activ: inactive; aDG glyco act: inactive; NR3A LBD binder: 29; MPTP block: inactive; procasp7 counter: inactive

How did CCOC(=O)C1=C(C)NC(C)=C(C(=O)OCC)C1c1ccccc1/C=C/C(=O)OC(C)(C)C do in these assays?
procasp3 activ: inactive; procasp7 counter: 29.9

Results for O=C(Nc1ccc(-c2noc(CCc3ccccc3)n2)cc1)c1cccnc1 ?
procasp3 activ: inactive; aDG glyco act: inactive; NR3A LBD binder: inactive; MPTP block: inactive; procasp7 counter: inactive

How did Cc1ccc(NC(=O)Nc2ccc3c(c2)OCO3)c(Br)c1 do in these assays?
procasp3 activ: inactive; aDG glyco act: inactive; NR3A LBD binder: 19; MPTP block: inactive; procasp7 counter: inactive

Results for O=C(NCCc1c[nH]c2ccccc12)c1[nH]c(C(F)(F)F)nc1-c1ccccc1 ?
aDG glyco act: inactive; MPTP block: inactive

How did Cc1ccc(CNC(=O)C(=O)NCC2CCCO2)cc1 (stereo unspecified) do in these assays?
procasp3 activ: inactive; aDG glyco act: inactive; NR3A LBD binder: 15.6; MPTP block: inactive; procasp7 counter: inactive

What do the screens show for `CCn1nc(C)c(CNC(=O)c2cc(COc3ccc(C)nc3)on2)c1C`?
procasp3 activ: inactive; aDG glyco act: inactive; NR3A LBD binder: inactive; MPTP block: inactive; procasp7 counter: inactive

Screening data from PubChem.
